# The source made the active and inactive calls. No cut-off for these calls is given here.
# Key:
# [1] = biological target: Phosphatidylinositol 4,5-bisphosphate 3-kinase catalytic subunit gamma isoform (Homo sapiens, UniProt P48736); test: Inhibition of human recombinant PI3Kgamma assessed as PIP3 production by AlphaScreen assay
# [2] = biological target: T1, Phosphatidylinositol 4,5-bisphosphate 3-kinase catalytic subunit delta isoform (Homo sapiens, UniProt O00329); test: Inhibition of human recombinant PI3Kdelta assessed as PIP3 production by AlphaScreen assay
# T1 sequence (O00329 whole entry): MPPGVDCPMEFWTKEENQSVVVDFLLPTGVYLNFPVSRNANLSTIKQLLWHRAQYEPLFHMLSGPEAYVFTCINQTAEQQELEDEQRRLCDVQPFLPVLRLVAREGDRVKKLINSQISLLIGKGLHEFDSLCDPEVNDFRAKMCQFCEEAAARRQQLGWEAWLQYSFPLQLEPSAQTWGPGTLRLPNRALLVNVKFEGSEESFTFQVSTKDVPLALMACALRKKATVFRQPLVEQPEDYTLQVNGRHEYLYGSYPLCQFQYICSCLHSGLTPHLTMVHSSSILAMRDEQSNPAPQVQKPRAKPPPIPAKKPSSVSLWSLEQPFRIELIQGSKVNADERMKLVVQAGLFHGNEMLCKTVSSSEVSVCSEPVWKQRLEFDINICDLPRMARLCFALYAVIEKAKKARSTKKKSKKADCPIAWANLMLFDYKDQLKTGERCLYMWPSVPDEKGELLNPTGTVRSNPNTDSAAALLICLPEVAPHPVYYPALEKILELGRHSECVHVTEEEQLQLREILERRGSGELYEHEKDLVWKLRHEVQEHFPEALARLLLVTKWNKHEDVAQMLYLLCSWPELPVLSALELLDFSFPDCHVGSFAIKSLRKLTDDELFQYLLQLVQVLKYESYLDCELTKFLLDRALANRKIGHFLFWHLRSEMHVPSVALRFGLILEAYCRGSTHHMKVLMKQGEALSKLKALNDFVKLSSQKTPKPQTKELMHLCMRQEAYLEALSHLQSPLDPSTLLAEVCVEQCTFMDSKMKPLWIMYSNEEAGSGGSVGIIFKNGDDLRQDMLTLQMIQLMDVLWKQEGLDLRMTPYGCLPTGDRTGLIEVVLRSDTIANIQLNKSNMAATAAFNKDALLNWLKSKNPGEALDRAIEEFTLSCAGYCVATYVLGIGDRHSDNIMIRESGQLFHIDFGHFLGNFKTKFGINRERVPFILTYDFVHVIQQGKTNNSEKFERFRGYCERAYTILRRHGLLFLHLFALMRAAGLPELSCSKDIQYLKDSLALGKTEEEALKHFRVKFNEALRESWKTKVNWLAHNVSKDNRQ
# [3] = Antiplatelet activity against human platelet assessed as inhibition of collagen-induced platelet rich plasma aggregation by light transmission aggregometry; type: functional, cell-free
# Procedure, shortened: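 Human platelet rich plasma stimulated with collagen. Aggregation read by light transmission aggregometry in an in-house 96-well plate format.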
# [4] = Solubility of the compound in DMSO/HBSS at pH 7.4; type: physicochemical
# Procedure, shortened: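 Compound from DMSO stock added to HBSS buffer. Solubility measured at pH 7.4.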
# [5] = Half life in human hepatocytes at 2 uM by LCMS analysis; type: ADME, cell-based, Hepatocyte
# Procedure, shortened: (§1)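 Test compound incubated with human hepatocytes. Intrinsic clearance and half-life derived from compound disappearance.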
# [6] = Fraction unbound in human plasma after 18 hrs at 37 degC after 18 hrs; type: ADME, cell-free
# Procedure, shortened: (§2)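 Human and dog plasma. Fraction unbound measured by equilibrium dialysis, 18 h at 37 °C, reported as % unbound.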
# [7] = Fraction unbound in dog plasma after 18 hrs at 37 degC after 18 hrs; type: ADME, cell-free, Canis lupus familiaris; procedure, shortened: as §2
# [8] = Clearance in Beagle dog at 1 umol/kg, iv and 2 umol/kg, po; type: ADME, organism-based, Canis lupus familiaris; conditions: in vivo
# Procedure, shortened: (§3)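 Fasted male Beagle dogs dosed iv or po (iv N = 5, po N = 4). Plasma concentrations analysed by noncompartmental analysis to give CL, Vss and oral F.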
# Canis familiaris [9] = test: Inhibition of ADP-induced platelet aggregation in iv dosed Beagle dog assessed as blood loss volume; type: organism-based, Canis lupus familiaris; conditions: in vivo
# Procedure, shortened: (§4)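 Anaesthetized dogs in a modified Folts' model. Saline vehicle given first, then consecutive iv doses over 30 min periods (bolus 0.03–1.3 µg/kg plus infusion 0.005–0.24 µg/kg/min). Measured: cyclic flow reductions, bleeding time, blood loss, ex vivo ADP-induced whole blood aggregation (Multiplate), and plasma exposure, related by PKPD.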
# [10] = Volume of distribution at steady state in Beagle dog at 1 umol/kg, iv and 2 umol/kg, po; type: ADME, organism-based, Canis lupus familiaris; conditions: in vivo, read-out: Vdss; procedure, shortened: as §3
# Canis familiaris [11] = species on record: Canis familiaris; test: Ex vivo antiplatelet activity in Beagle dog assessed as inhibition of ADP-induced platelet aggregation; type: functional, Canis lupus familiaris; procedure, shortened: as §4
# [12] = Oral bioavailability in Beagle dog at 2 umol/kg; type: ADME, organism-based, Canis lupus familiaris; conditions: in vivo; procedure, shortened: as §3
# Canis familiaris [13] = test: Inhibition of ADP-induced platelet aggregation in iv dosed Beagle dog assessed as bleeding time; type: organism-based, Canis lupus familiaris; conditions: in vivo; procedure, shortened: as §4
# Rattus norvegicus = species on record: Rattus norvegicus; test: Effect on insulin resistance in Sprague-Dawley rat assessed as HOMA-index at maximum compound concentration; type: ADME, organism-based; conditions: in vivo
# Procedure, shortened: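 Sprague-Dawley rats given compound. Relative HOMA insulin resistance index (plasma glucose × plasma insulin) compared with baseline and related to plasma concentration.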
# [14] = biological target: Voltage-gated inwardly rectifying potassium channel KCNH2 (Homo sapiens, UniProt Q12809); test: Inhibition of human ERG channel expressed in CHO cells at 20.4 +/- 2.4 uM by patch clamp assay; type: cell-based
# [15] = biological target: Sodium channel protein type 5 subunit alpha (Homo sapiens, UniProt Q14524); test: Inhibition of human Nav1.5 channel expressed in CHO cells at 20.4 +/- 2.4 uM by patch clamp assay; type: cell-based
# [16] = biological target: Sodium channel protein type 2 subunit alpha (Homo sapiens) (UniProt Q99250); test: Inhibition of human Nav1.2 channel expressed in CHO cells at 20.4 +/- 2.4 uM by patch clamp assay; type: cell-based
# [17] = biological target: T2, A-type voltage-gated potassium channel KCND3 (Homo sapiens, UniProt Q9UK17); test: Inhibition of human Kv4.3 channel expressed in CHO cells at 20.4 +/- 2.4 uM by patch clamp assay; type: cell-based
# T2 sequence (Q9UK17 whole entry): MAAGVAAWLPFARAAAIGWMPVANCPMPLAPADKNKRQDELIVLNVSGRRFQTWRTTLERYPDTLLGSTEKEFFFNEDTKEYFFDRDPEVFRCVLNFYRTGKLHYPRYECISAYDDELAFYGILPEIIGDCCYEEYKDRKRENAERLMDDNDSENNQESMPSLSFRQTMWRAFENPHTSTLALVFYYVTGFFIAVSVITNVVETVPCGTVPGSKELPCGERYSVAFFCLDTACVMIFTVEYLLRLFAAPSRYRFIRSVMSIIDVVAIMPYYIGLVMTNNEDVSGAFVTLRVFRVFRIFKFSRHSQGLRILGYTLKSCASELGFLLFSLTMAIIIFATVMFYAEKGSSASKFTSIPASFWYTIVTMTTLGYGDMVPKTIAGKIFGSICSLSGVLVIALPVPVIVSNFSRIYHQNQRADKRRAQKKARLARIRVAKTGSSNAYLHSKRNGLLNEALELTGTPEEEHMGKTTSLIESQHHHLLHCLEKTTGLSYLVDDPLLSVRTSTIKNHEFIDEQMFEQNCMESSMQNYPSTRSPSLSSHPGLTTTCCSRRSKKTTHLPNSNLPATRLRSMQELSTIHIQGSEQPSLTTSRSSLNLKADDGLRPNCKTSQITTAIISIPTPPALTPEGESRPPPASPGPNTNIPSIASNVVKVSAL
# CHO = test: Inhibition of human IKs channel expressed in CHO cells at 20.4 +/- 2.4 uM by patch clamp assay; type: cell-based
# [18] = biological target: Voltage-dependent T-type calcium channel subunit alpha-1H (Homo sapiens) (UniProt O95180); test: Inhibition of human Cav3.2 channel expressed in CHO cells at 20.4 +/- 2.4 uM by patch clamp assay; type: cell-based
# [19] = biological target: Voltage-dependent N-type calcium channel subunit alpha-1B (Homo sapiens) (UniProt Q00975); test: Inhibition of human Cav2.2 channel expressed in CHO cells at 20.4 +/- 2.4 uM by patch clamp assay; type: cell-based
# [20] = biological target: Voltage-dependent L-type calcium channel subunit alpha-1C (Homo sapiens, UniProt Q13936); test: Inhibition of human CACNA1C channel expressed in CHO cells at 20.4 +/- 2.4 uM by patch clamp assay; type: cell-based
# [21] = biological target: Voltage-dependent L-type calcium channel subunit beta-2 (Homo sapiens) (UniProt Q08289); test: Inhibition of human CACNB2 channel expressed in CHO cells at 20.4 +/- 2.4 uM by patch clamp assay; type: cell-based
# [22] = biological target: Voltage-dependent calcium channel subunit alpha-2/delta-1 (Homo sapiens) (UniProt P54289); test: Inhibition of human CACNA2D1 channel expressed in CHO cells at 20.4 +/- 2.4 uM by patch clamp assay; type: cell-based
# [23] = Antiplatelet activity against dog platelet assessed as inhibition of ADP-induced whole blood aggregation by impedance aggregometry; conditions: Canis lupus familiaris
# [24] = Antiplatelet activity against human platelet assessed as inhibition of ADP-induced whole blood aggregation by impedance aggregometry
# [25] = Apparent permeability across apical to basolateral side of human Caco2 cells at 10 uM at pH 6.5 by LC-tandem MS analysis; type: ADME, cell-based; conditions: Caco-2, pH 6.5
# Procedure, shortened: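 Caco-2 monolayers, apical-to-basolateral transport at pH 6.5. Result given as apparent permeability (Papp).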
# Hepatocyte = test: Intrinsic clearance in human hepatocytes at 2 uM by LCMS analysis; type: ADME, cell-based; procedure, shortened: as §1
# [26] = Lipophilicity, log D of the compound at pH 7.4 by HPLC method; type: physicochemical; conditions: buffer
# Procedure, shortened: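 LogD measured experimentally at pH 7.4 by an HPLC method.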
# [27] = Half life in iv dosed healthy volunteers plasma; type: ADME, organism-based; conditions: human
# [28] = Volume of distribution in iv dosed healthy volunteers; type: ADME, organism-based; conditions: human, in vivo
# Chain of Phosphatidylinositol 4,5-bisphosphate 3-kinase catalytic subunit gamma isoform (P48736 whole entry, canonical isoform): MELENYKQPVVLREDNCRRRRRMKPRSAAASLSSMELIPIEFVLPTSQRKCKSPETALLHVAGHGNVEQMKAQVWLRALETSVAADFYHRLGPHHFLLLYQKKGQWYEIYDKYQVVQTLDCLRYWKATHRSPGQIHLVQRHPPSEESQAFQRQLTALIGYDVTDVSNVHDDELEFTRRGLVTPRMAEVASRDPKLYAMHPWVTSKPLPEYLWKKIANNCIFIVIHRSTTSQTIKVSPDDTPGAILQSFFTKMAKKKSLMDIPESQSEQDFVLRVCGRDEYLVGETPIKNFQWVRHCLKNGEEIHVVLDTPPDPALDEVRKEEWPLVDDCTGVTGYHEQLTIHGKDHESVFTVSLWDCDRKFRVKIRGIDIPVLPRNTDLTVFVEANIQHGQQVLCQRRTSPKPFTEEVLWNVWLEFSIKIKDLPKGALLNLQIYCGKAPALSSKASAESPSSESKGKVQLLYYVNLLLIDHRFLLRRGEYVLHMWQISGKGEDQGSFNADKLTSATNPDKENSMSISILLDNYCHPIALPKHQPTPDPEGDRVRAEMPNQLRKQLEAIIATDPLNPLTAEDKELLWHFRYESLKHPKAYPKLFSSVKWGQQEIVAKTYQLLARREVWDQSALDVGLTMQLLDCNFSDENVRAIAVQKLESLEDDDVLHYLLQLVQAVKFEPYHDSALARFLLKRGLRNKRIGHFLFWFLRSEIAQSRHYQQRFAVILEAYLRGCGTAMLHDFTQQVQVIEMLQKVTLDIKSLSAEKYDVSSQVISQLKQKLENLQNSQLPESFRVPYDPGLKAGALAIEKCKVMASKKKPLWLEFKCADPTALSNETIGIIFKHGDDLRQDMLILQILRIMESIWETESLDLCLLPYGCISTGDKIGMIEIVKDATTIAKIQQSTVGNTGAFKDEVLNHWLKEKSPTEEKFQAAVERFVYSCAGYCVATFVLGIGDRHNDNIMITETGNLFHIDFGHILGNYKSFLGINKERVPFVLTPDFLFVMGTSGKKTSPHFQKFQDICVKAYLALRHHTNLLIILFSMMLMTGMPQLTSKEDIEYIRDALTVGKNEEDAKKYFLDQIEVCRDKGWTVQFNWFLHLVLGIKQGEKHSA
# Chain of Sodium channel protein type 5 subunit alpha (Q14524 whole entry): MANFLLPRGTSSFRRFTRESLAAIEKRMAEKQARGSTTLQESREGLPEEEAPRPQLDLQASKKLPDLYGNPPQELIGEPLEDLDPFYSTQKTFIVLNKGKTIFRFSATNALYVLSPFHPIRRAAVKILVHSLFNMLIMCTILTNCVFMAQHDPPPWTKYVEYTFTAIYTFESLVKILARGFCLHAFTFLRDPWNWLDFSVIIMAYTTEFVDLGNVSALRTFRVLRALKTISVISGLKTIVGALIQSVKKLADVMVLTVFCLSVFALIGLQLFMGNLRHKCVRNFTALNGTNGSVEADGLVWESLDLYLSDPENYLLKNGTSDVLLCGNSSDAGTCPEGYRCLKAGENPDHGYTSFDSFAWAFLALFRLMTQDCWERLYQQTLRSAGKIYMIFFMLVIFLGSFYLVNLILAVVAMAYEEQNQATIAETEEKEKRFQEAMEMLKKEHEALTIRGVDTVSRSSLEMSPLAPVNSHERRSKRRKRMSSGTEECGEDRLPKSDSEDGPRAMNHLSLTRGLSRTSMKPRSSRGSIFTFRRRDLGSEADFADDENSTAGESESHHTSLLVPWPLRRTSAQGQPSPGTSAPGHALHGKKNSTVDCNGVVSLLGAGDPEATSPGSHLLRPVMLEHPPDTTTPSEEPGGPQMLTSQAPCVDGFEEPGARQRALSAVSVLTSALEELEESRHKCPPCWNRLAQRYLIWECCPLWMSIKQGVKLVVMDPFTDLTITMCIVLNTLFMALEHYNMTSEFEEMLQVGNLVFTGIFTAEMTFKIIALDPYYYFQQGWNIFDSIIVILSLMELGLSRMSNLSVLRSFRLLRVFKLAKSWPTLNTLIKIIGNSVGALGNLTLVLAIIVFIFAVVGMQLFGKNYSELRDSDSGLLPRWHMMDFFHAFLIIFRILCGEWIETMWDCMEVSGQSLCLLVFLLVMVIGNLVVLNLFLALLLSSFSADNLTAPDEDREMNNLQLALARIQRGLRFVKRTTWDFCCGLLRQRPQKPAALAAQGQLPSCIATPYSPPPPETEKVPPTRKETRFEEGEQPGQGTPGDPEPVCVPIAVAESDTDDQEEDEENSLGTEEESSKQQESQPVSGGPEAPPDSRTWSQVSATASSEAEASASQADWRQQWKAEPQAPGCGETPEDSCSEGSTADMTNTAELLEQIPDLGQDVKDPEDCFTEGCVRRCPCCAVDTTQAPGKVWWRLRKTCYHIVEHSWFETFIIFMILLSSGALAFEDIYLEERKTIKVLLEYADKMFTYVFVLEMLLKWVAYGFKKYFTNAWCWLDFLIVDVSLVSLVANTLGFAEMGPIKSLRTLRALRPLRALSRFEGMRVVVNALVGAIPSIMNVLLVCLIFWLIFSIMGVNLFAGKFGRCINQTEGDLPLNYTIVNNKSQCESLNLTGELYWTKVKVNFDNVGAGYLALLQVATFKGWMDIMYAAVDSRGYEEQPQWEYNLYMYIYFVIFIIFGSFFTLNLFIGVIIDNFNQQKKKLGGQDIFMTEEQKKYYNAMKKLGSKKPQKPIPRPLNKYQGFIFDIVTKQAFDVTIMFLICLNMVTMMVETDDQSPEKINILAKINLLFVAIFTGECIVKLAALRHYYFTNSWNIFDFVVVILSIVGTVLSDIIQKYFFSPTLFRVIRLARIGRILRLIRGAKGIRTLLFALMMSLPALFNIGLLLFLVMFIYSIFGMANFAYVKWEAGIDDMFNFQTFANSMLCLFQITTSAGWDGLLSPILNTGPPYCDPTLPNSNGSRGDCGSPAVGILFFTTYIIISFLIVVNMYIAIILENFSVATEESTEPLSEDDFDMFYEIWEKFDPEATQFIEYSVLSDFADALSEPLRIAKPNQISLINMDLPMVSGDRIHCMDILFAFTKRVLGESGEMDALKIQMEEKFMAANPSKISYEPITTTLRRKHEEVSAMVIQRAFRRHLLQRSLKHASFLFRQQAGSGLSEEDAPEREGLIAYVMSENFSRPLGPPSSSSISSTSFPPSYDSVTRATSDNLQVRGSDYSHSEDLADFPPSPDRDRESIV
# Chain of Sodium channel protein type 2 subunit alpha (Homo sapiens) (Q99250 whole entry, looked up): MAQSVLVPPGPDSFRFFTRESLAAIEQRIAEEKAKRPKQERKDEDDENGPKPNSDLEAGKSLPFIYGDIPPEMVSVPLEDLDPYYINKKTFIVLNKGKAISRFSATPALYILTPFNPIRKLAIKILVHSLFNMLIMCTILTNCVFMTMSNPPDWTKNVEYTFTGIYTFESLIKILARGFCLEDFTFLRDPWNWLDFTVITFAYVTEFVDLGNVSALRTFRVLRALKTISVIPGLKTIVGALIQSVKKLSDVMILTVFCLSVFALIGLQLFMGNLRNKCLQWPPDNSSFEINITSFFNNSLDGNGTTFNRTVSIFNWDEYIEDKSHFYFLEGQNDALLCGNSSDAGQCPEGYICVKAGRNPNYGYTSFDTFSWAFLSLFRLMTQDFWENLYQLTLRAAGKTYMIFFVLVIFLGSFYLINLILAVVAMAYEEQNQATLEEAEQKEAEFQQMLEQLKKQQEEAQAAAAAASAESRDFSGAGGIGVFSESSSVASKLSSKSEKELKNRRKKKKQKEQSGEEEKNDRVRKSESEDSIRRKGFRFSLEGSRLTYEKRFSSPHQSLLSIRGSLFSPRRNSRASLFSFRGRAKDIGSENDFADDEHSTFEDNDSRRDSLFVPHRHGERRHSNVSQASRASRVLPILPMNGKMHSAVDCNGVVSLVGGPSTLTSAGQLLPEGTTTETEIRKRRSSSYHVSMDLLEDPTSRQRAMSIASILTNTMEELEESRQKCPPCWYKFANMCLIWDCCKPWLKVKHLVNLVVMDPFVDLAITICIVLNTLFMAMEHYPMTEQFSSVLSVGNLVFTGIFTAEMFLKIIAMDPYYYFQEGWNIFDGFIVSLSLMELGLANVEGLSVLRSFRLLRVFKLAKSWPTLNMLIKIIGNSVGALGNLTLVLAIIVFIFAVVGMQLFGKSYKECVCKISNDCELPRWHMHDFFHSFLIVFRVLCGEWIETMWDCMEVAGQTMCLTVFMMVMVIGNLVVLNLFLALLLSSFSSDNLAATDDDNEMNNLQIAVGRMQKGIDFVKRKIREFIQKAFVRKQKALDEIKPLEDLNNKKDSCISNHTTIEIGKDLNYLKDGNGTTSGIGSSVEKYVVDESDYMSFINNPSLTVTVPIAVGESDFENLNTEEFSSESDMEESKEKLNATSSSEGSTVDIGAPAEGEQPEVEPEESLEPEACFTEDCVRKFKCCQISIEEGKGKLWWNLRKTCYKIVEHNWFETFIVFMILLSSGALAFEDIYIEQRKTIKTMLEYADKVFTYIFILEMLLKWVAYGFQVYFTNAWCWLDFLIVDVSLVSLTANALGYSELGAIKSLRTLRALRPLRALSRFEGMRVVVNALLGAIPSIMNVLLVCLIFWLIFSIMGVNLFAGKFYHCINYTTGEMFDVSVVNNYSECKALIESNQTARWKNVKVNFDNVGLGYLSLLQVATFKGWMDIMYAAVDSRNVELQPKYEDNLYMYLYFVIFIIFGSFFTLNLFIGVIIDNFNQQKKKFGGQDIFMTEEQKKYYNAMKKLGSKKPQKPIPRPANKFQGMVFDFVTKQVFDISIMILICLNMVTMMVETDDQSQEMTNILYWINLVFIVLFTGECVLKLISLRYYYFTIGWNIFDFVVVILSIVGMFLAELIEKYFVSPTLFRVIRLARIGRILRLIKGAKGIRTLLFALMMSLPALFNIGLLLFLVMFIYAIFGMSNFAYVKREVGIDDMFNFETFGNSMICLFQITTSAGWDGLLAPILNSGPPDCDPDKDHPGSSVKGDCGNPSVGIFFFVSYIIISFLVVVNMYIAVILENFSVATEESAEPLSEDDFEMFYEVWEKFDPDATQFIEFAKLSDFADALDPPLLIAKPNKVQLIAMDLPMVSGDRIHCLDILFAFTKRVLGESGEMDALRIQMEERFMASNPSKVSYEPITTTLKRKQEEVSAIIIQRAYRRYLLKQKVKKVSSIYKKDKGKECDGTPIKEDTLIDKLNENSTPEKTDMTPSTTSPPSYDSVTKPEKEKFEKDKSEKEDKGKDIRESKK
smiles,measurement,setting,value
C[C@@H](Oc1ccccc1)c1cc(C(=O)N(C)CCO)cn2c(=O)cc(N3CCOCC3)nc12,IC50,[1],83000 nM
same,IC50,[2],400 nM
same,IC50,[3],210 nM
same,solubility,[4],> 1800 µM
same,half-life at 2 µM,[5],> 173 min
same,fraction unbound at 18 h,[6],0.26
same,fraction unbound at 18 h,[7],0.42
same,clearance,[8],8 mL/min/kg
same,fold change (FC),Canis familiaris [9],3.5
same,Vd,[10],1.2 L/kg
same,EC80,Canis familiaris [11],690 nM
same,bioavailability,[12],31%
same,fold change (FC),Canis familiaris [13],3.5
same,Activity,Rattus norvegicus,Non-toxic
same,inhibition (INH),[14],Not Active
same,inhibition (INH),[15],Not Active
same,inhibition,[16],inactive
same,inhibition (INH),[17],Not Active
same,inhibition,CHO,inactive
same,inhibition,[18],inactive
same,inhibition,[19],inactive
same,inhibition (INH),[20],Not Active
same,inhibition,[21],inactive
same,inhibition,[22],inactive
same,IC50,[23],950 nM
same,IC50,[24],1200 nM
Cc1cc([C@@H](C)Nc2ccccc2C(=O)O)c2nc(N3CCOCC3)cc(=O)n2c1 [AZD-6482],Papp A→B at 10 µM,[25],18 ×10⁻⁶ cm/s
same,Intrinsic clearance (CLint),Hepatocyte,17.5 µL/min
same,logD,[26],0.75
same,IC50,[3],280 nM
same,solubility,[4],100 µM
same,half-life at 2 µM,[5],40 min
same,fraction unbound at 18 h,[6],0.08
same,fraction unbound at 18 h,[7],0.1
same,clearance,[8],17 mL/min/kg
same,Vd,[10],14 L/kg
same,half-life,[27],5 min
same,Vd,[28],40 L
same,IC50,[24],270 nM

# From ChEMBL document CHEMBL3352617, “Discovery of 9-(1-phenoxyethyl)-2-morpholino-4-oxo-pyrido[1,2-a]pyrimidine-7-carboxamides as oral PI3Kβ inhibitors, useful as antiplatelet agents” (Bioorg Med Chem Lett, 2014)
